Compound activity from PubChem.
In the library only some 3.3% were active in any assay of this set; here they are far more common.
FGF22 binding: FGF22 (human) thermal shift binding | actives 1.5% (n = 340,000) | recombinant FGF22 thermal shift, SYPRO orange fluorescence; percent of sucrose octasulfate shift, DMSO zero | activity (Tm shift, normalised), % at 9.99 µM;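 active means mean Tm shift, scaled 0 neutral to 100 positive control, at about 1.3% or above, every replicate too, limit read from the data; inconclusive means no clear call, values can overlap the other calls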
E-selectin induc: induces E-selectin expression in human endothelial cells. P16581. HUVEC E-selectin immunofluorescence imaging; normalized: neutral wells 0, TNF-alpha wells 100. activation, % at 7.58 µM. actives 0.37% (n = 260,000);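 active means mean E-selectin-positive cell signal at least 10% of the positive control, reached in at least 60% of replicates, without over 20% cell loss; inconclusive means no rule given, readout overlaps actives, possibly toxicity-flagged; inactive means the rest, including those meeting only one limit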
Target sequence (P16581 whole entry, looked up): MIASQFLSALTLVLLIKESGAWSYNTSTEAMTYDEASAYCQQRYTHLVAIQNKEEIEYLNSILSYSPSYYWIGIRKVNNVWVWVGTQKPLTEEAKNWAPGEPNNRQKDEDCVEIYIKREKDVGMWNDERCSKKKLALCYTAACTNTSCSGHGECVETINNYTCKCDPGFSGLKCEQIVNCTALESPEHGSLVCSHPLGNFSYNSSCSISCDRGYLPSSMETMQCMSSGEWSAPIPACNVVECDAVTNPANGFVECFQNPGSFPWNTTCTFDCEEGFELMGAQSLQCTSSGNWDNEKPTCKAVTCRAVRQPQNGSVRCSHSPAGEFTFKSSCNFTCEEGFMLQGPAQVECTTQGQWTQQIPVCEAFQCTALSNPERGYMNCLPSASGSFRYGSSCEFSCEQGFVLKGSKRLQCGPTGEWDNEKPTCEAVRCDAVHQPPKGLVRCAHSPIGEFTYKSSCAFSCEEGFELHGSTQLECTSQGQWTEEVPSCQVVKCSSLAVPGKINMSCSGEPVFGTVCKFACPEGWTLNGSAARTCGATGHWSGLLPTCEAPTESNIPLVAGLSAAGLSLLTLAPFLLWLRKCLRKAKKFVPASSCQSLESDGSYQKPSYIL
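material = human umbilical vein endothelial cells (HUVEC), E-selectin induction | quantity = 3,000 cells/well | medium = EGM-2 growth medium on 0.1% gelatin-coated wells | technique = immunofluorescence imaging | read-out basis = % PE-positive cells | control set = TNF-alpha positive control, DMSO neutral control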
Statin myotox sup: suppression of simvastatin myotoxicity. C2C12 myotubes + simvastatin, ATP luminescence, 48 h; scaled: DMSO 0, geranylgeraniol control 100. AID 602340. rescue of ATP level, % at 7.49 µM. actives 0.78% (n = 330,000);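 active means mean ATP rescue above about 67%, or every replicate alone reaching that limit, limit read from the data, passing the limit was not always enough; inconclusive means no clear call, values can overlap the other calls; inactive means mean under the limit and some replicate under it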;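 further: myotubes were challenged with 10 µM simvastatin during compound exposure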
DENV2 CPE rescue: DENV2-induced cell death inhibition | DENV2-infected cells, cytopathic effect rescue, plate reader | CPE inhibition, % at 9.99 µM | actives 1.7% (n = 350,000) | AID 651640; in the data active means CPE inhibition above about 20%, passing the limit was not always enough; inconclusive means no clear call, values can overlap the other calls; tested in BHK-21 cells;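 further: 0% = median of neutral control wells and 100% = median of positive control wells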
PglD inh: blocks C. jejuni PglD acetyltransferase activity; AID 602405; purified PglD enzyme, DTNB colorimetric CoA detection; inhibition, % at 12.5 µM; actives 0.098% (n = 360,000); in the data active means inhibition above about 16%, passing the limit was not always enough; inconclusive means no clear call, values can overlap the other calls
Xi reactivation: reactivates the inactive X chromosome in mouse fibroblasts | actives 0.055% (n = 360,000) | AID 743238 | XiGFP mouse fibroblasts, % GFP-positive cells imaging, 3 d; cells co-treated with 5-aza-dC sensitizer; scaled so ellipticine positive control = 100% | activation, % at 7.58 µM;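 active means mean normalized replicate activation at least 10% and every replicate at or above 10%; inconclusive means only one of the two criteria met; inactive means mean below 10% and not all replicates reach 10%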;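 further: 0% = median of on-plate neutral control wells and 100% = ellipticine 6 µM median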
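System: 68-5-11 XiGFP fibroblast line | Buffer or medium: DMEM containing 5-aza-dC | Compound: Single point | Times: Compounds 3 days, fix/stain 15 min at room temperature | Benchmarks: Positive control ellipticine, 6 µM final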
* marks the source's active call; other numbers are inactive results; u = inconclusive; x = no result shown.

SMILES | FGF22 binding | E-selectin induc | Statin myotox sup | DENV2 CPE rescue | PglD inh | Xi reactivation
C[C@@H]1CN([C@H](C)CO)C(=O)c2cc(NC(=O)c3ccncc3)ccc2O[C@@H]1CN(C)C(=O)Nc1ccc(C(F)(F)F)cc1 | 0 | 0 | -24 | -7 | 3 | -1
C=CCSc1nc(C)c2cc(C)cc(C)c2n1 | x | x | 133* | x | 2 | x
COc1ccc(S(=O)(=O)Nc2cccc3c2O[C@H](CN(C)C(=O)Nc2ccc(F)cc2)[C@H](C)CN([C@@H](C)CO)C3=O)cc1 | -1 | 0 | 130* | -2 | 6 | 0
COc1ccc(CN2CCNC(=O)C2CC(=O)NCC2CCOCC2)c(C)c1C (configuration not stated) | 0 | 0 | 6 | 89* | 4 | 0
Cn1cnc(S(=O)(=O)N2CC[C@@H]3[C@H](CO)Nc4ccc(-c5ccc(F)cc5)cc4[C@@H]32)c1 | 0 | -1 | -10 | 46* | 2 | 0
CC(C)CNC(=O)[C@@]1(c2ccc([N+](=O)[O-])cc2)CC(=O)N(CC23CC4CC(CC(C4)C2)C3)[C@@H]1c1ccc(CO)cc1 | -1 | x | x | 0 | -8 | x
CCC(=O)Nc1ccc2c(c1)C(=O)N(C)[C@H]1CC[C@H](CC(=O)N[C@H](C)c3ccccc3)O[C@@H]1CO2 | 0 | 0 | x | -8 | x | 0
C[C@H]1CN([C@@H](C)CO)C(=O)Cc2cc(NS(=O)(=O)c3cccs3)ccc2O[C@@H]1CN(C)C(=O)Nc1ccccc1 | 0 | 0 | 8 | 0 | -3 | 0
O=c1[nH]c(N2CCOCC2)nc2c1CCCC2 | x | x | 117* | x | -4 | x
COc1ccc(CCNC(=O)c2cnc3scc(C)n3c2=O)cc1OC | 0 | 1 | x | 75* | 8 | 0
CCCC#Cc1cnc2c(c1)C(=O)N([C@H](C)CO)C[C@H](C)[C@H](CN(C)C(=O)Nc1ccccc1OC)O2 | 0 | 1 | 4 | 10 | -4 | 0
CC(C)c1ccc(N(CC(=O)NCCc2ccccc2)C(=O)c2csnn2)cc1 | 42 | 0 | 81* | 10 | 5 | 0
CCCN(C)C[C@H]1OCCCC[C@H](C)Oc2ccc(NC(=O)c3ccccc3)cc2C(=O)N([C@@H](C)CO)C[C@H]1C | 0 | 0 | 8 | u | 3 | -1
C[C@@H]1CN([C@H](C)CO)C(=O)Cc2cc(NC(=O)Cn3cnnn3)ccc2O[C@@H]1CN(C)C(=O)Nc1ccc2c(c1)OCO2 | 0 | 2 | 41 | 0 | -1 | 0
Nc1ncc(-n2cncn2)c(-c2ccccc2)n1 | 43* | 0 | 4 | x | x | 0
Cc1cccc(C)c1OCC(=O)N/N=C/c1ccc2c(c1)OCO2 | x | x | -31 | x | -5 | x
CN1C(=O)c2cc(NC(=O)c3cnccn3)ccc2OC[C@H]2O[C@@H](CC(=O)NCC3CCCCC3)CC[C@H]21 | 1 | 0 | -14 | 10 | 1 | 0
Cc1ccc(NS(=O)(=O)c2ccc(-c3ccc(=O)[nH]n3)o2)cc1N(C)C | 0 | x | -6 | -3 | -6 | 0
C[C@H]1CCCCO[C@@H](CN(C)C(=O)c2ccccc2)[C@@H](C)CN([C@@H](C)CO)C(=O)c2cc(NC(=O)Nc3ccc(F)cc3)ccc2O1 | 1 | 0 | x | 22* | 7 | 0
O=C(Nc1nc2c(s1)CCCC2)c1ccc(Br)o1 | x | x | 112* | x | 3 | x
CCN1CCN(c2ncnc3c2cnn3-c2ccc(Cl)cc2)CC1 | 0 | -2 | -6 | 50* | -1 | 0
COc1cccc2cc(-c3csc(CCn4nc(C)cc4C)n3)c(=O)oc12 | x | x | 89* | x | 0 | x
COc1ccccc1NC(=O)/C(=C\c1cccs1)NC(=O)c1ccco1 | 0 | 0 | -4 | -2 | 0 | 0
O=C(NCCN1CCOCC1)c1ccc(CSc2nc3ccncc3n2Cc2ccc(F)cc2)cc1 | 44* | x | x | -13 | x | 0
CCN1C[C@@H]2[C@@H]3C(=O)N(Cc4ccccc4)C(=O)[C@@H]3[C@](Cc3ccccc3)(C1=O)N2C(=O)c1ccc(Br)cc1 | 0 | 0 | 5 | 68* | -2 | 0
SMILES | FGF22 binding | E-selectin induc | Statin myotox sup | DENV2 CPE rescue | PglD inh | Xi reactivation
C[C@@H]1CN([C@H](C)CO)C(=O)Cc2cc(NC(=O)Cn3cnnn3)ccc2O[C@@H]1CN(C)C(=O)Nc1ccc(F)cc1 | x | -3 | 3 | x | x | 0
O=C(C1CCCCC1)N1C[C@@H]2[C@H](c3ccccc31)[C@H](CO)N2C(=O)Cc1ccccn1 | 0 | 1 | -19 | 0 | -1 | 0
C[C@@H](O)C#Cc1ccc([C@H]2[C@@H](CO)N3CCCCN(C(=O)c4ccc(F)cc4)C[C@@H]23)cc1 | 0 | 1 | x | -1 | 0 | 0
CCn1c(C)c(C(C)=O)c(N2CCCCC2)nc1=S | x | x | 79* | x | 3 | x
CCCC#Cc1ccc2c(c1)[C@@H]1[C@@H](CCN1S(=O)(=O)c1ccccc1F)[C@@H](CO)N2 | x | 1 | x | 16 | x | 0
N#Cc1ccc(-c2ccc3c(c2)[C@@H]2[C@@H](CCN2Cc2ccc4c(c2)OCO4)[C@@H](CO)N3)cc1 | 0 | -1 | -33 | u | -1 | 0
O=C(/C=C/c1ccccc1)C1=C(O)C(=O)N(CCO)C1c1ccc2c(c1)OCO2 (configuration not stated) | 0 | x | 115* | -6 | -10 | 0
CC(C)c1cn(CC[C@H]2CC[C@@H](NC(=O)c3cccc(F)c3)[C@H](CO)O2)nn1 | 0 | 0 | -1 | 19 | -1 | 0
O=C(CNc1n[nH]c(=O)[nH]c1=O)N/N=C/c1ccccc1 | 0 | x | x | -1 | x | 0
C[C@@H]1CN([C@@H](C)CO)C(=O)Cc2cc(NC(=O)Nc3ccc(C(F)(F)F)cc3)ccc2O[C@H]1CN(C)C(=O)Nc1ccc(C(F)(F)F)cc1 | 0 | 0 | 6 | 53* | -1 | 0
CCOc1cccc2sc(N(CCCN(C)C)C(=O)c3ccc(S(=O)(=O)N4CCc5ccccc5C4)cc3)nc12 | 0 | 0 | 0 | 2 | 2 | 0
N#C[C@H]1[C@@H](c2ccccc2C2=CCCCC2)[C@@H](CO)N1C(=O)NC1CCCC1 | 0 | 0 | x | 22* | x | 0
Cc1ccccc1/C=N/Nc1nc2ccccc2[nH]1 | 0 | x | x | 7 | x | 0
Cc1c(N=Cc2c(O)n(Cc3ccco3)c(=O)c3ccccc23)c(=O)n(-c2ccccc2)n1C | 0 | x | 114* | 3 | x | x
C[C@@H]1CN([C@H](C)CO)C(=O)Cc2cc(NC(=O)Cn3cnnn3)ccc2O[C@@H]1CN(C)CC1CCCCC1 | -1 | 0 | 30 | 22* | 6 | 0
CN(C)CC(=O)Nc1ccc2c(c1)[C@H]1C[C@H](CC(=O)N3CCc4ccccc4C3)O[C@@H](CO)[C@H]1O2 | 0 | -1 | 0 | -2 | -2 | 0
CNC[C@@H]1Oc2ncc(C#CC3(O)CCCC3)cc2C(=O)N([C@H](C)CO)C[C@@H]1C | 0 | 0 | -1 | 3 | 1 | 0
O=C1NC2(CCCCC2)C(=O)N1Cc1cccc(C(F)(F)F)c1 | 43* | x | 13 | 2 | 4 | 0
O=C(Nc1ccccc1N1CCCC1)c1ccc(Cl)cc1Cl | 0 | x | x | 2 | x | 0
O=C(CN1CCN(C(c2ccccc2)c2ccccc2)CC1)Nc1ccc(N2CCOCC2)cc1 | 43* | 2 | x | -6 | x | 1
O=C(O)c1cc(O)c2c(c1)C(=O)c1cccc(O)c1C2=O | -1 | -2 | 2 | 79* | 1 | 0
